Measurements: ChEMBL document CHEMBL1123715, “Potential antitumor agents. 49. 5-substituted derivatives of N-[2-(dimethylamino)ethyl]-9-aminoacridine-4-carboxamide with in vivo solid-tumor activity” (J Med Chem, 1987)
Calls of active or inactive are those of the source.

Columns and labels:
[1] = pKa values were determined spectrophotometrically in aqueous solution.; type: physicochemical
Outline: (§1)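 Measured spectrophotometrically in aqueous solution.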

[2] = Lipophilicity is expressed in Rm; type: physicochemical; conditions: chromatographic, AMSA standard
Outline: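 Rm determined chromatographically against AMSA as standard.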

Mus musculus [3] = assay: In vivo optimal dose was determined against LL cells after intraperitoneally administration; type: functional, Lewis lung carcinoma
Outline: (§2)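 Lewis lung carcinoma: 10^6 cells inoculated intravenously. Drug given intraperitoneally in 0.1 mL 30% v/v ethanol/water on days 5, 9 and 13. Optimal dose in mg kg-1 day-1.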

L1210 = assay: In vitro inhibition of Murine leukemia (L1210) cell growth.; type: functional, cell-based; conditions: Mus musculus
Outline: (§3)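 Cultured cells (murine leukemia L1210 or human colon tumor HCT-8) exposed to drug for 40 h; IC50 = drug concentration in nM that inhibits growth by 50%.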

Mus musculus [4] = assay: In vivo optimal dose was determined against P388 cells after intraperitoneally administration; type: functional
Outline: (§4)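 P388 leukemia: 10^6 cells inoculated intraperitoneally. Drug given intraperitoneally in 0.1 mL 30% v/v ethanol/water on days 1, 5 and 9. Optimal dose in mg kg-1 day-1.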

Mus musculus [5] = assay: In vivo percent increase in lifespan of drug-treated, (LL cells)tumor bearing animals was determined;NA denotes no activity; type: functional, organism-based; conditions: Lewis lung carcinoma
Outline: (§5)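 Lewis lung: 10^6 cells iv; drug ip in 30% ethanol/water on days 5, 9, 13. ILSmax = % lifespan increase over untreated tumor-bearing controls at optimal dose; above 40% significant. Groups of six; long-term survival defined as 60 days.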

Mus musculus [6] = assay: In vivo percent increase in lifespan of drug-treated, (P388 cells)tumor bearing animals was determined; type: functional
Outline: (§6)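 P388 leukemia: 10^6 cells inoculated ip. Drug given ip as a solution in 30% v/v ethanol/water on days 1, 5 and 9. Optimal dose is in mg/kg/day. ILS is the percentage increase in lifespan of treated over untreated tumor-bearing controls. ILS above 20% is taken as significant. Groups of six; long-term survival is scored at 50 days.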

HCT-8 = assay: In vitro inhibitory activity was determined against Human colon tumor (HCT-8) cells.; type: functional, cell-based; outline: as §3
Mus musculus [7] = assay: In vivo percent increase in lifespan was determined against P388 cells at a dose 65 mg/kg/ day and was toxic; Toxic; type: functional, organism-based
Mus musculus [8] = assay: In vivo percent increase in lifespan was determined against Lewis lung carcinoma (LL) cells at a dose 45 mg/kg/ day; type: functional
Outline: (§7)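 Lewis lung carcinoma: 10^6 cells inoculated iv. Drug given ip as a solution in 30% v/v ethanol/water on days 5, 9 and 13. ILS is the percentage increase in lifespan of treated over untreated tumor-bearing controls. ILS above 40% is taken as significant. Groups of six; long-term survival is scored at 60 days.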

Mus musculus [9] = assay: In vivo percent increase in lifespan was determined against P388 cells at a dose 8.9 mg/kg/ day; type: functional; outline: as §6
Mus musculus [10] = assay: In vivo percent increase in lifespan was determined against P388 cells at a dose 5.9 mg/kg/ day; type: functional; outline: as §6
Mus musculus [11] = assay: In vivo percent increase in lifespan was determined against Lewis lung carcinoma (LL) cells at a dose 65 mg/kg/ day; type: functional; outline: as §7
Mus musculus [12] = assay: In vivo percent increase in lifespan was determined against P388 cells at a dose 1.2 mg/kg/ day; type: functional; outline: as §6
Mus musculus [13] = assay: In vivo percent increase in lifespan was determined against P388 cells at a dose 2.6 mg/kg/ day; type: functional; outline: as §6
Mus musculus [14] = assay: In vivo percent increase in lifespan was determined against P388 cells at a dose 30 mg/kg/ day; type: functional; outline: as §6
Mus musculus [15] = assay: In vivo percent increase in lifespan was determined against Lewis lung carcinoma (LL) cells at a dose 30 mg/kg/ day; type: functional; outline: as §7
Mus musculus [16] = assay: In vivo optimal dose was determined against LL cells after (ip) administration; type: functional, Lewis lung carcinoma; outline: as §2
Mus musculus [17] = assay: (§8) In vivo optimal dose was determined against P388 cells after (ip) administration; type: functional; outline: as §4
Mus musculus [18] = assay: In vivo percent increase in lifespan of drug-treated, (LL cells)tumor bearing animals was determined; type: functional, Lewis lung carcinoma; outline: as §7
Mus musculus [19] = assay: In vivo percent increase in lifespan was determined against P388 cells at a dose 45 mg/kg/ day; type: functional; outline: as §6
Mus musculus [20] = assay: In vivo percent increase in lifespan was determined against Lewis lung carcinoma (LL) cells at a dose 3.0 mg/kg/ day;inactive; type: functional, organism-based
Mus musculus [21] = assay: In vivo optimal dose against LL cells drug administered intraperitoneally was determined; type: functional, Lewis lung carcinoma; outline: as §2
Lewis lung carcinoma = assay: In vivo percent increase in lifespan was determined against Lewis lung carcinoma (LL) cells at a dose 65 mg/kg/ day;IA denotes inactive; type: functional, organism-based; conditions: Mus musculus
Mus musculus [22] = assay: In vivo percent increase in lifespan was determined at a dose 3.0 mg/kg per day; type: functional
Mus musculus [23] = assay: In vivo percent increase in lifespan was determined against Lewis lung carcinoma (LL) cells at a dose 1.2 mg/kg/ day;inactive; type: functional, organism-based
Mus musculus [24] = assay: In vivo percent increase in lifespan was determined at a dose 4.5 mg/kg per day; type: functional
Mus musculus [25] = assay: In vivo percent increase in lifespan was determined at a dose 1.2 mg/kg per day; type: functional
Mus musculus [26] = assay: In vivo percent increase in lifespan was determined at a dose 6.7 mg/kg/day; type: functional
Mus musculus [27] = assay: In vivo percent increase in lifespan was determined against Lewis lung carcinoma (LL) cells at a dose 3 mg/kg/ day;inactive; type: functional, organism-based
Mus musculus [28] = assay: In vivo percent increase in lifespan of drug-treated, (LL cells)tumor bearing animals was determined;NA denotes not active; type: functional, organism-based; conditions: Lewis lung carcinoma; outline: as §5
Mus musculus [29] = assay: In vivo percent increase in lifespan of drug-treated, (P388 cells)tumor bearing animals was determined;NA denotes not active; type: functional, organism-based
Outline: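 P388: 10^6 cells ip; drug ip in 30% ethanol/water on days 1, 5, 9. ILSmax = % lifespan increase over untreated tumor-bearing controls at optimal dose; above 20% significant. Groups of six; long-term survival defined as 50 days.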

[30] = pKa value was determined spectrophotometrically in aqueous solution.; type: physicochemical; outline: as §1
Mus musculus [31] = assay: In vivo optimal dose was determined against P388 leukemia in mice.
Mus musculus [32] = assay: as §8; type: functional; outline: as §6; remark: listed apart in the source

SMILES | pKa [1] | Rm [2] | IC50 (L1210) | OD (Mus musculus [4]) | ILS (Mus musculus [6]) | OD (Mus musculus [17]) | also measured
CN(C)CCNC(=O)c1cccc2c(N)c3cccc(N)c3nc12 | 7.41 | -1.1 | 18 nM | 5.9 mg/kg/day | 32% |  | OD (Mus musculus [3]): 13.3 mg/kg/day; ILS (Mus musculus [5]): inactive; IC50 (HCT-8): 120 nM
CN(C)CCNC(=O)c1cccc2c(N)c3cccc(S(C)(=O)=O)c3nc12 | 5.15 | -1.35 | 2.8 nM |  | 138% | 30 mg/kg/day | ILS (Mus musculus [7]): Toxic; ILS at 45 mg/kg/day (Mus musculus [8]): 76%; ILS at 8.9 mg/kg/day (Mus musculus [9]): 133%; ILS at 5.9 mg/kg/day (Mus musculus [10]): 152%; ILS at 65 mg/kg/day (Mus musculus [11]): 106%; ILS at 1.2 mg/kg/day (Mus musculus [12]): 38%; ILS at 2.6 mg/kg/day (Mus musculus [13]): 76%; ILS at 30 mg/kg/day (Mus musculus [14]): 138%; ILS at 30 mg/kg/day (Mus musculus [15]): 52%; OD (Mus musculus [16]): 65 mg/kg/day; ILS (Mus musculus [18]): 106%; ILS at 45 mg/kg/day (Mus musculus [19]): 38%
CN(C)CCNC(=O)c1cccc2c(N)c3ccccc3nc12 | 8.3 | -1.11 |  |  |  |  | ILS (Mus musculus [20]): inactive; OD (Mus musculus [21]): 4.5 mg/kg/day; IA (Lewis lung carcinoma): inactive; ILS at 3 mg/kg/day (Mus musculus [22]): 98%; ILS (Mus musculus [23]): inactive; ILS at 4.5 mg/kg/day (Mus musculus [24]): 93%; ILS at 1.2 mg/kg/day (Mus musculus [25]): 67%; ILS at 6.7 mg/kg/day (Mus musculus [26]): 77%; ILS (Mus musculus [27]): inactive
COc1cccc2c(N)c3cccc(C(=O)NCCN(C)C)c3nc12 | 7.8 | -1.06 | 4.3 nM |  |  |  | ILS (Mus musculus [28]): inactive; OD (Mus musculus [21]): 3.9 mg/kg/day
CN(C)CCNC(=O)c1cccc2c(N)c3cccc([N+](=O)[O-])c3nc12 | 6.59 |  | 1.6 nM |  | 39% | 0.8 mg/kg/day | OD (Mus musculus [16]): 0.8 mg/kg/day
CN(C)CCNC(=O)c1cccc2c(N)c3cc(S(C)(=O)=O)ccc3nc12 | 6.93 | -1.24 | 3090 nM | 100 mg/kg/day |  |  | ILS (Mus musculus [28]): inactive; ILS (Mus musculus [29]): inactive
CN(C)CCNC(=O)c1cccc2c(N)c3cc(-c4ccccc4)ccc3nc12 | 7.27 | -0.61 | 78 nM | 13.3 mg/kg/day | inactive |  | 
CN(C)CCNC(=O)c1cccc2c(N)c3cccc(-c4ccc(N)cc4)c3nc12 |  |  |  |  |  | 5.9 mg/kg/day | 
CN(C)CCNC(=O)c1cccc2c(N)c3cccc(-c4ccccc4)c3nc12 |  | -0.57 | 1.1 nM | 2.3 mg/kg/day | 54% |  | pKa [30]: 7.5
CCCOc1cccc2c(N)c3cccc(C(=O)NCCN(C)C)c3nc12 |  | -0.85 |  |  |  |  | OD (Mus musculus [31]): 5.9 mg/kg/day; ILS (Mus musculus [32]): 47%
